The data set is described as follows: Toxicity liver stage against HepG2, at 10uM. It counts as cell-based. Also noted: test concentration 10 uM, cell line HepG2-A16-CD81EGFP. The following applies: human, HepG2-A16-CD81EGFP cells; read-out: INHIBITION
The essentials: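 Uninfected HepG2-A16-CD81EGFP cells, 3 × 10^3 per well, 1536-well, plated on prespotted compound at 10 μM final, parasite-free screening media added to match infected plates; puromycin 10 μM positive, DMSO 0.5% negative; run in parallel with 48 h PbLuc assay at 37 °C, 5% CO2; viability by CellTiter-Glo luminescence, normalized to controls.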
For `COc1ccccc1CN1C[C@@H](F)[C@@H](OCc2nc3ncccc3[nH]2)C1`, the cytotoxicity at 10 µM came out at 6.96%.
Take `CC(C)n1cc(C(=O)NC2CN3CCC2CC3)c2ccccc21` (stereo not drawn): the cytotoxicity at 10 µM was -59.7%.
Then `Cc1nc(-n2nc(-c3cccs3)cc2N)[nH]c(=O)c1C`, with 4.84%.
Then `c1csc(CN2CCC3(CC2)COCCN3CC2CC2)n1`, with 5.53%.
Then `COc1ccc(OC)c(CN2CCCCCC2c2cccs2)c1` (stereo not drawn), with -5%; and `Cc1cccc(NC(=O)Cn2ncc(SCC(N)=O)c(Cl)c2=O)c1C`, with -15.7%; and `CC(C)CN1CCC2(CCN(Cc3ccoc3)CC2)C1=O`, with 7.85%.
For the molecule `Cc1c(-c2cc(C(F)(F)F)nc(N3CCC(N)CC3)n2)cnn1C`, the cytotoxicity at 10 µM was found to be 6.14%.
Take `CCn1nc(C)c2nc(C(C)C)nc(NCCCn3cccn3)c21`: the cytotoxicity at 10 µM turned out to be 8.71%.
With `CCOc1cc(C(=O)N2CCCC2)cc2occc12`, the cytotoxicity at 10 µM was 8.52%.
For `O=C(Cc1ccccc1)NCc1ccc(-c2ccccc2C(=O)O)cn1`, the cytotoxicity at 10 µM was -11.5%.
Then `Cc1ccnc(C2CCN(C(=O)c3cnn(C)c3)CC2)n1`, with -4.15%; and `Cc1cnc2[nH]c(C(F)(F)F)c(CN3CCCC(CO)C3)c2c1` (stereo not drawn), with 8.48%; and `CCC(=O)N1CCCC1c1nc(N(C)C)ncc1-c1ccc(Cl)cc1` (stereo not drawn), with 5.82%.
Then `Cc1cc(O)nc(C2CN(CCO)CCO2)n1` (stereo not drawn), with -27.8%; and `COc1cccc(CC(=O)N2CCCC2c2nc(C)c(C)c(O)n2)c1` (stereo not drawn), with -36.9%.
As for `Cc1cc(-c2cnc(N3CCNC(=O)C3)nc2-c2ccncc2)on1`, the cytotoxicity at 10 µM is -25%.
To `Cc1cccc(CC(=O)N2CCCC(c3n[nH]c4nccnc34)C2)c1` (stereo not drawn) belongs -8.52%; to `O=C(C1CCCCC1)N1CCC2(COc3ncccc3S(=O)(=O)N2)C1` (stereo not drawn), 11.3%; to `CC(=O)Nc1nccn1Cc1ccccc1Cl`, -8.1%.
On to `O=C(NCc1nnc2n1CCC2)c1cn(-c2ccccc2Br)nn1`, for which the cytotoxicity at 10 µM turned out to be 3.37%.
To `CS(=O)(=O)N1CCCC(c2nc(-c3ccccc3)c[nH]2)C1` (stereo not drawn) belongs 2.44%; to `Cc1nn(C)c(C)c1C1CCCN1Cc1nnc(C2CC2)n1C` (stereo not drawn), 1.76%; to `COc1cc(NC(=O)NCc2nccn2C)ccc1Br`, -9.11%.
To `O=C(Cc1cccnc1)N1CCCC(c2cc(C(F)(F)F)[nH]n2)C1` (stereo not drawn) belongs -42.6%.
Then `NC(=O)C(Cc1ccccc1)NS(=O)(=O)Cc1ccccc1F` (stereo not drawn), with -13%; and `COc1cc(C#N)ccc1OCC(=O)NS(=O)(=O)c1ccccc1`, with 0.165%.
On to `CCN1CC(COC(=O)c2cc(C)nn2CC)CC1=O` (stereo not drawn), for which the cytotoxicity at 10 µM is -3.37%.
As to `COc1cc(C)c(S(=O)(=O)CC(=O)N(C)C2CC2)cc1OC`, the cytotoxicity at 10 µM was -3.81%.
To `Fc1cc(CNCCn2cccn2)ccc1-n1cncn1` belongs -11.1%.
As for `Cc1nccn1-c1ccc(C(C)NCc2cc[nH]n2)cc1` (stereo not drawn), the cytotoxicity at 10 µM came out at 5.33%.
Then `COc1cc(OC)cc(N2CCC(NC(=O)c3ccc[nH]3)CC2)c1`, with -4.83%; and `Cn1ccc(C(=O)N2CCOC(c3ccccc3)C2)cc1=O` (stereo not drawn), with -0.944%; and `COC(=O)CN(CC1CCOC1)C1CC1` (stereo not drawn), with -24.3%.
Then `CCCn1cc(NC(=O)c2ccncc2)ccc1=O`, with -8.44%; and `CCC1CCCCN1CCNC(=O)N1CCN(Cc2ccon2)CC1` (stereo not drawn), with -2.01%.
To `O=C(C1CCCc2[nH]ncc21)N1CCCC2(C1)OCCO2` (stereo not drawn) belongs -1.26%.
On to `CCCS(=O)(=O)NCc1cccnc1OCc1ccccc1`, for which the cytotoxicity at 10 µM stood at 13%.
Then `CCC(=O)N1CCCC1c1ccsc1` (stereo not drawn), with -6.05%; and `N#Cc1cccc(C(=O)NS(=O)(=O)c2ccc(C#N)c(Cl)c2)c1`, with -3.54%.
To `Cc1cc(N2CCc3cncnc3C2)n2nc(C(F)(F)F)nc2n1` belongs 6.25%.
In the case of `CN1CCN(c2ccccc2NC(=O)c2ccco2)CC1`, the cytotoxicity at 10 µM was -5.92%.
As for `CCN(C)C(=O)CCN(C)Cc1cnc(C)s1`, the cytotoxicity at 10 µM was found to be 4.04%.
To `CN(C(=O)c1ccc(S(=O)(=O)NC(C)(C)C)cc1)C1(C#N)CCC1` belongs 3.07%; to `c1ccc(C(NCc2nnc(-c3ccco3)o2)C2CCC2)cc1` (stereo not drawn), -48.7%; to `O=C1C(N2CCOCC2)CCCN1Cc1cccc(C(F)(F)F)c1` (stereo not drawn), 0.174%.
As for `Cc1noc(-c2cccnc2N(C)Cc2cc(C)on2)n1`, the cytotoxicity at 10 µM was -5.1%.
To `CC1CCCCN1CCNC(=O)NCc1ccc(C#N)cc1F` (stereo not drawn) belongs 0.616%; to `N#CCSCCCN1CCN(C(=O)C2CCCC2)CC1`, 5.34%.
To `C[C@@H]1CN(C(=O)c2cccc(F)c2)C[C@]12CCN(c1ccsc1)C2=O` belongs -80%.
Then `O=C(c1ccncn1)N1CCC[C@]2(C[C@H](OCC3CC3)CO2)C1`, with -81.9%; and `Cc1cc(CN2CC[C@H]3C[C@@H](C)O[C@@H]3C2)no1`, with -75.5%; and `c1cncc(OC2CCN(CCn3cc4ccccc4n3)CC2)c1`, with 1.48%.
`Cc1ncsc1CCN(C)C1CCN(c2ncnc3[nH]cnc23)CC1`: the cytotoxicity at 10 µM is -39%.
For `CCc1ccc2nc(NCC(O)CO)cc(C)c2c1` (stereo not drawn), the cytotoxicity at 10 µM was -15.4%.
To `CN(Cc1ccoc1)C(=O)Cn1ncc(N(C)C)cc1=O` belongs 7.68%; to `COc1cc(-c2cccc3c2OC(CN)C3)ccc1O` (stereo not drawn), -51.9%.
Then `Clc1cccc2c1CCN(Cc1nc(CC3CC3)no1)C2`, with 0.873%; and `CN(CCc1cnn(C)c1)C(=O)CN1C(=O)OC[C@@H]1c1ccccc1`, with -41.7%.
Then `CCC(CO)N(Cc1ccsc1)CC1CC1` (stereo not drawn), with 11.5%.
For `CN(Cc1cc2n(n1)CCN(C(=O)[C@H]1CCCO1)C2)Cc1nccs1`, the cytotoxicity at 10 µM is 7.92%.
Then `Cc1ccc(CN2CCN(C3CSCCSC3)CC2CCO)o1` (stereo not drawn), with -8.51%.
Consider `CCN(Cc1cccc2c1OCO2)CC1CCCO1` (stereo not drawn), for which the cytotoxicity at 10 µM is 3.18%.
To `COc1cc2nc(NCCNS(C)(=O)=O)cc(C)c2cc1OC` belongs -1.08%.
To `CN1CC2(CCN(C(=O)c3ccc(=O)n(C)c3)CC2)CC1=O` belongs -4.46%.
Then `CCCc1nc(CNc2nc(C)nc3oc(C)nc23)cs1`, with -39.6%; and `CC(C)N1CC2(CCCN(Cc3noc(C4CCCC4)n3)C2)CCC1=O` (stereo not drawn), with 0.00194%; and `O=C(NCc1ccc2c(c1)CCCO2)c1ccc(C2CCNC2)cc1` (stereo not drawn), with -11.5%.
As for `Cc1n[nH]c(C)c1CCc1nc(C2CC2)n[nH]1`, the cytotoxicity at 10 µM was -12%.
Regarding `O=C(Nc1ccccc1C(=O)NCCCN1CCOCC1)c1ccco1`, the cytotoxicity at 10 µM is 8.17%.
To `Cc1cc(C(=O)N[C@H]2CN(CCC(N)=O)C[C@@H]2C2CC2)sc1C` belongs 8.28%; to `CC(C)c1cccc(N2CCCC3(CCC(=O)N(C4CC4)C3)C2)n1` (stereo not drawn), -5.01%.
Regarding `COc1ccc(C(CNC(=O)c2c(C)noc2C)N(C)C)cc1` (stereo not drawn), the cytotoxicity at 10 µM was -13.1%.
Then `Nc1cc2c(nn1)CCN(C(=O)CC1CCCCC1)C2`, with -2.78%.
For the molecule `CS(=O)(=O)NCCN1CCCC1c1ccc(Cl)cc1` (stereo not drawn), the cytotoxicity at 10 µM came to 3.6%.
To `Cc1ccc(C(=O)N(C2CC2)C2CC(=O)NC2=O)cc1F` (stereo not drawn) belongs -7.33%; to `c1cnnc(NCC2CN(Cc3ccon3)CCO2)c1` (stereo not drawn), -32.2%.
To `CNS(=O)(=O)c1cccc(CNc2ncccn2)c1` belongs -9.7%; to `O=C(NCCNc1ncccn1)C1CC(=O)N(Cc2ccccn2)C1` (stereo not drawn), -10.4%; to `Cn1ncc2c1CCCC2NCc1cccc(OC2CCCC2)c1` (stereo not drawn), -19.3%.
Then `O=C(CCOc1ccccc1)N1CCC(Nc2cccnn2)CC1`, with -9.29%; and `CC(C)NC(=O)C(c1ccccc1)N1CCn2c(nnc2C2CC2)C1` (stereo not drawn), with -3.3%; and `Fc1ccc(OCc2noc(CN3CCc4cncnc4C3)n2)cc1`, with 2%.
In the case of `CCc1noc(C(C)N2CCC(N3CCCC3)CC2)n1` (stereo not drawn), the cytotoxicity at 10 µM is -7.77%.
Then `CN(C(=O)c1cc(Cl)c[nH]1)C1CCN(c2ccccn2)CC1`, with -1.49%; and `CC1CN(CC(=O)NC2CCCC2)CCN1c1ccc2nncn2n1` (stereo not drawn), with -1.58%.
Then `CCc1nc(CN2CCN(C(=O)Cc3c(C)noc3C)CC2)cs1`, with -0.549%.
To `O=C(N1CCCC1)C1(Cc2ccc(-c3cccs3)cc2)CCNC1` (stereo not drawn) belongs -1.75%.
Turning to `c1cncc(CN2CCO[C@@H]3CN(Cc4ccoc4)CC[C@@H]3C2)c1`, the cytotoxicity at 10 µM is -70.9%.
To `CC(C)Oc1ncnc2c1CCN(Cc1ccco1)CC2` belongs 8.49%; to `O=C(C1CCC1)N1C[C@@H]2CN(Cc3ccncc3)C(=O)[C@@H]2C1`, -113%; to `CN(CCc1ccccn1)C(=O)c1cccs1`, 3.45%.
With `O=C(c1ccccc1)N1CCCn2c(CN3CCCCC3)nnc2C1`, the cytotoxicity at 10 µM is -65.5%.
To `CNC(=O)c1cc2c(nc1N(C)C)CCN(c1ncc(F)cn1)CC2` belongs -131%; to `Cc1ccc(C(=O)N2C[C@H](N3CCOCC3)[C@@H]3OCCC[C@@H]32)cn1`, -108%; to `O=C([C@@H]1COC[C@H]2CN(C3CCCC3)C[C@H]21)N1CCC(F)CC1`, -103%.
To `CN1CCN(C=C2N=C(c3cc(-c4ccc(F)cc4)n[nH]3)ON2)CC1` belongs -2.08%; to `CCn1[nH]c(C)c2c(C(F)(F)C(F)(F)F)cc(=O)nc1-2`, -9.29%.

The values are drawn from ChEMBL document CHEMBL4513216, “Probing the Open Global Health Chemical Diversity Library for Multistage-Active Starting Points for Next-Generation Antimalarials” (ACS Infect Dis, 2020).
